Where a SMILES comes first, the peptide text is derived from it. [ ]: non-standard residue; d: D form. Phe(4-Cl) = N[C@@H](Cc1ccc(Cl)cc1)C(=O)O; 2Nal = N[C@@H](Cc1ccc2ccccc2c1)C(=O)O; d2Nal = N[C@H](Cc1ccc2ccccc2c1)C(=O)O

We go through 33 compounds from ChEMBL document CHEMBL1128385, “Three-dimensional quantitative structure-activity relationships of somatostatin analogues. 1. Comparative molecular field analysis of growth hormone release-inhibiting potencies” (J Med Chem, 1995).

The species named for this test is Rattus norvegicus. The test is described as follows: In vitro GH release inhibiting potency on anterior pitutaries from adult male rats, relative to somatostatin. The class given is functional. In a few lines: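 Rat anterior pituitary cells (adult males, 200-250 g), trypsin/DNase dispersed, plated 2 × 10^5 cells/well, cultured 96 h at 37 °C in serum-supplemented DMEM. After washing, cells were pulsed 3 h at 37 °C with 1 nM GRF(1-29)NH2 ± graded analogue doses in medium 199/1% BSA, quadruplicate wells. Medium GH was measured by double-antibody RIA. Potency relative to somatostatin (=1.0) came from four-point assay (mean of ≥3 experiments) or IC50 comparison.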
In turn, `CC(C)[C@@H]1NC(=O)[C@H](CCCCN)NC(=O)[C@@H](Cc2c[nH]c3ccccc23)NC(=O)[C@H](Cc2ccc(O)cc2)NC(=O)[C@@H](NC(=O)[C@H](N)Cc2ccc3ccccc3c2)CSSC[C@@H](C(=O)N[C@H](C(N)=O)[C@@H](C)O)NC1=O` yielded a GHI of 0.83. The compound `C[C@@H](O)[C@@H]1NC(=O)C(CCCCN)NC(=O)[C@@H](Cc2c[nH]c3ccccc23)NC(=O)C(Cc2ccccc2)NC(=O)[C@@H]2CCCN2C(=O)C(Cc2ccccc2)NC1=O` (single isomer, unassigned) returned a GHI of 0.59. For the compound `CC1C(=O)N[C@@H](Cc2ccccc2)C(=O)NC(Cc2c[nH]c3ccccc23)C(=O)N[C@@H](CCCCN)C(=O)NC([C@@H](C)O)C(=O)N[C@@H](Cc2ccccc2)C(=O)N1C` (single isomer, unassigned), the GHI is 0.29.

`C[C@@H](O)[C@@H]1NC(=O)[C@H](CCCCN)NC(=O)[C@@H](Cc2c[nH]c3ccccc23)NC(=O)[C@H](Cc2ccc(F)cc2)NC(=O)[C@H](Cc2ccccc2)NC(=O)CCCCCCNC(=O)[C@H](Cc2ccccc2)NC1=O` (stereo in doubt) had a GHI of 20.

As to `C[C@@H](O)[C@@H]1NC(=O)C(CCCCN)NC(=O)[C@@H](Cc2c[nH]c3ccccc23)NC(=O)C(Cc2ccccc2)NC(=O)[C@H](Cc2ccccc2)NC(=O)C(Cc2ccccc2)NC1=O` (single isomer, unassigned), the GHI turned out to be 3.71. The result for `C[C@@H](O)[C@@H]1NC(=O)[C@H](Cc2ccc(N)cc2)NC(=O)[C@H](Cc2cn(C)c3ccccc23)NC(=O)[C@H](Cc2ccccc2)NC(=O)[C@H](Cc2ccccc2)NC(=O)CCCCCCNC(=O)[C@H](Cc2ccccc2)NC1=O` (stereo in doubt) reads 1.8.

Compound `CC(C)[C@@H]1NC(=O)[C@H](CCCCN)NC(=O)[C@@H](Cc2c[nH]c3ccccc23)NC(=O)[C@H](Cc2ccc(O)cc2)NC(=O)[C@@H](NC(=O)[C@H](N)Cc2ccc3ccccc3c2)CSSC[C@@H](C(=O)N[C@H](C(=O)O)[C@@H](C)O)NC1=O` registered a GHI of 1.07.

With `C[C@H](NC(=O)[C@H](N)Cc1ccccc1)C(=O)N[C@@H](Cc1ccc(O)cc1)C(=O)N[C@H](Cc1c[nH]c2ccccc12)C(=O)N[C@@H](CCCCN)C(=O)N[C@H](C(=O)N[C@@H](C)C(=O)N[C@@H](Cc1ccc2ccccc2c1)C(N)=O)[C@@H](C)O`, the GHI amounted to 16. For the compound `C[C@@H](O)[C@@H]1NC(=O)[C@H](CCCCN)NC(=O)[C@H](Cc2c[nH]c3ccc(Br)cc23)NC(=O)[C@H](Cc2ccccc2)NC(=O)[C@H](Cc2ccccc2)NC(=O)CCCCCCNC(=O)[C@H](Cc2ccccc2)NC1=O` (stereo in doubt), the GHI stood at 50. `NCCCCC1NC(=O)[C@@H](Cc2c[nH]c3ccccc23)NC(=O)C(Cc2ccccc2)NC(=O)[C@H](Cc2ccccc2)NC(=O)CCCCCCNC(=O)C(Cc2ccccc2)NC(=O)C2(CCCC2)NC1=O` (single isomer, unassigned) had a GHI of 6.7. `C[C@@H](O)[C@@H]1NC(=O)[C@H](CCCCN)NC(=O)[C@@H](Cc2c[nH]c3ccccc23)NC(=O)[C@H](Cc2ccccc2)NC(=O)[C@@H](NC(=O)[C@H](N)Cc2ccccc2)CSSC[C@@H](C(=O)N[C@@H](Cc2ccc3ccccc3c2)C(N)=O)NC1=O` showed a GHI of 0.22. The result for `CC(C)[C@@H]1NC(=O)[C@H](CCCCN)NC(=O)[C@@H](Cc2c[nH]c3ccccc23)NC(=O)[C@H](Cc2ccc(O)cc2)NC(=O)[C@H](NC(=O)[C@H](N)Cc2ccccc2)CSSC[C@@H](C(=O)N[C@@H](Cc2ccc3ccccc3c2)C(=O)O)NC1=O` reads 0.06. `COc1ccc2[nH]cc(C[C@@H]3NC(=O)[C@H](Cc4ccccc4)NC(=O)[C@H](Cc4ccccc4)NC(=O)CCCCCCNC(=O)[C@H](Cc4ccccc4)NC(=O)[C@H]([C@@H](C)O)NC(=O)[C@H](CCCCN)NC3=O)c2c1` (stereo in doubt) showed a GHI of 50. In the case of `CC(C)C[C@@H]1NC(=O)[C@H](Cc2ccccc2)NC(=O)CCCCCCNC(=O)[C@H](Cc2ccccc2)NC(=O)[C@H]([C@@H](C)O)NC(=O)[C@H](CCCCN)NC(=O)[C@@H](Cc2c[nH]c3ccccc23)NC1=O` (stereo in doubt), the GHI worked out at 1.05. Turning to `CC1NC(=O)[C@H]([C@@H](C)O)NC(=O)C(CCCCN)NC(=O)[C@@H](Cc2c[nH]c3ccccc23)NC(=O)C(Cc2ccccc2)NC(=O)[C@@H]2CCCN2C1=O` (single isomer, unassigned; 58), the GHI came out at 16.7. Consider `CC(C)[C@H](NC(=O)[C@H](CCCCN)NC(=O)[C@@H](Cc1c[nH]c2ccccc12)NC(=O)[C@H](Cc1ccc(O)cc1)NC(=O)[C@H](C)NC(=O)[C@H](N)Cc1ccccc1)C(=O)N[C@@H](C)C(=O)N[C@@H](Cc1ccc2ccccc2c1)C(N)=O` (H-[dF]AY[dW]KVA[2Nal]-NH2), for which the GHI came out at 15. Consider `C[C@@H](O)[C@H](NC(=O)[C@H](Cc1ccccc1)NC(=O)[C@@H](NC(=O)[C@H](CCCCN)NC(=O)[C@@H](Cc1c[nH]c2ccccc12)NC(=O)[C@H](Cc1ccc(O)cc1)NC(=O)[C@H](Cc1ccc(Cl)cc1)NC(=O)[C@H](N)Cc1ccccc1)[C@@H](C)O)C(N)=O` (H-[dF][Phe(4-Cl)]Y[dW]KTFT-NH2), for which the GHI was found to be 3.4. `C[C@@H](O)[C@@H]1NC(=O)C(CCCCN)NC(=O)[C@@H](Cc2c[nH]c3ccccc23)NC(=O)C(Cc2ccc(O)cc2)NC(=O)[C@@H]2CCCN2C(=O)C(Cc2ccccc2)NC1=O` (single isomer, unassigned) came in with a GHI of 0.07.

As to `C[C@@H](O)[C@@H]1NC(=O)[C@H](CCCCN)NC(=O)[C@@H](Cc2c[nH]c3ccccc23)NC(=O)[C@H](Cc2ccccc2)NC(=O)[C@H](Cc2ccccc2)NC(=O)CCCCCCNC(=O)[C@H](Cc2ccccc2)NC1=O` (stereo in doubt), the GHI was found to be 1.08. `CC(C)[C@H](NC(=O)[C@H](CCCCN)NC(=O)[C@@H](Cc1c[nH]c2ccccc12)NC(=O)[C@H](Cc1ccc(O)cc1)NC(=O)[C@H](Cc1ccccc1)NC(=O)[C@H](N)Cc1ccccc1)C(=O)N[C@@H](Cc1ccccc1)C(=O)N[C@H](C(N)=O)[C@@H](C)O` (H-[dF]FY[dW]KVFT-NH2): the GHI was 111. Regarding `C[C@@H]1NC(=O)[C@H](Cc2ccccc2)NC(=O)CCCCCCNC(=O)[C@H](Cc2ccccc2)NC(=O)[C@H]([C@@H](C)O)NC(=O)[C@H](CCCCN)NC(=O)[C@@H](Cc2c[nH]c3ccccc23)NC1=O` (stereo in doubt), the GHI is 6.25.

Turning to `C[C@@H](O)[C@@H]1NC(=O)[C@H](CCCCN)NC(=O)[C@@H](Cc2c[nH]c3ccccc23)NC(=O)[C@H](Cc2ccc(N)cc2)NC(=O)[C@H](Cc2ccccc2)NC(=O)CCCCCCNC(=O)[C@H](Cc2ccccc2)NC1=O` (stereo in doubt), the GHI was 35. On to `CN[C@H](C)C(=O)N[C@@H](Cc1ccc(O)cc1)C(=O)N[C@H](Cc1c[nH]c2ccccc12)C(=O)N[C@@H](CCCCN)C(=O)N[C@H](C(=O)N[C@@H](Cc1ccccc1)C(N)=O)C(C)C`, for which the GHI came out at 20000. The result for `C[C@@H](O)[C@H](NC(=O)[C@H](Cc1ccccc1)NC(=O)[C@@H](NC(=O)[C@H](CCCCN)NC(=O)[C@@H](Cc1c[nH]c2ccccc12)NC(=O)[C@H](Cc1ccc(O)cc1)NC(=O)[C@H](Cc1ccc(Cl)cc1)NC(=O)[C@H](N)Cc1ccc2ccccc2c1)[C@@H](C)O)C(N)=O` (H-[d2Nal][Phe(4-Cl)]Y[dW]KTFT-NH2) reads 17; that for `CC[C@@H]1NC(=O)[C@H](CCCCN)NC(=O)C(Cc2c[nH]c3ccccc23)NC(=O)[C@H](Cc2ccc(O)cc2)NC(=O)[C@@H]2Cc3ccccc3CN2C(=O)[C@H](Cc2ccccc2)NC1=O` (single isomer, unassigned), 0.26; that for `CC1NC(=O)[C@@H]2CCCN2C(=O)C(Cc2ccccc2)NC(=O)[C@H]([C@@H](C)O)NC(=O)C(CCCCN)NC(=O)[C@@H](Cc2c[nH]c3ccccc23)NC1=O` (single isomer, unassigned), 5. Take `CC(C)[C@H](NC(=O)[C@H](CCCCN)NC(=O)[C@@H](Cc1c[nH]c2ccccc12)NC(=O)[C@H](Cc1ccc(O)cc1)NC(=O)[C@H](Cc1ccc(Cl)cc1)NC(=O)[C@H](N)Cc1ccccc1)C(=O)N[C@@H](Cc1ccccc1)C(=O)N[C@H](C(N)=O)[C@@H](C)O` (H-[dF][Phe(4-Cl)]Y[dW]KVFT-NH2): the GHI is 17. The compound `C[C@@H](O)[C@H](NC(=O)[C@H](Cc1ccccc1)NC(=O)[C@@H](NC(=O)[C@H](CCCCN)NC(=O)[C@@H](Cc1c[nH]c2ccccc12)NC(=O)[C@H](Cc1ccccc1)NC(=O)[C@H](Cc1ccccc1)NC(=O)[C@H](N)Cc1ccccc1)[C@@H](C)O)C(N)=O` (H-[dF]FF[dW]KTFT-NH2) registered a GHI of 77. As for `CC(C)[C@H](NC(=O)[C@H](CCCCN)NC(=O)[C@@H](Cc1c[nH]c2ccccc12)NC(=O)[C@H](Cc1ccc(O)cc1)NC(=O)[C@H](Cc1ccccc1)NC(=O)[C@H](N)Cc1ccccc1)C(=O)N[C@@H](Cc1ccccc1)C(=O)N[C@H](Cc1ccc2ccccc2c1)C(N)=O` (H-[dF]FY[dW]KVF[d2Nal]-NH2), the figure is 12500; as for `CC1NC(=O)[C@H]([C@@H](C)O)NC(=O)C(CCCCN)NC(=O)[C@@H](Cc2c[nH]c3ccccc23)NC(=O)C(Cc2ccccc2)NC(=O)[C@@H]2CCCN2C1=O` (single isomer, unassigned; 61), 500. The result for `C[C@H]1C(=O)NC(Cc2ccccc2)C(=O)NCCCCCCC(=O)N[C@@H](Cc2ccccc2)C(=O)NC(Cc2ccccc2)C(=O)N[C@H](Cc2c[nH]c3ccccc23)C(=O)NC(CCCCN)C(=O)N1C` (single isomer, unassigned) reads 50; that for `CC[C@@H]1NC(=O)C(CCCCN)NC(=O)[C@@H](Cc2c[nH]c3ccccc23)NC(=O)C(Cc2ccccc2)NC(=O)[C@@H]2CCCN2C(=O)C(Cc2ccccc2)NC1=O` (single isomer, unassigned), 1.25; that for `C[C@H](NC(=O)[C@H](N)Cc1ccccc1)C(=O)N[C@@H](Cc1ccccc1)C(=O)N[C@H](Cc1c[nH]c2ccccc12)C(=O)N[C@@H](CCCCN)C(=O)N[C@H](C(=O)N[C@@H](C)C(=O)N[C@H](C(N)=O)[C@@H](C)O)[C@@H](C)O` (H-[dF]AF[dW]KTAT-NH2), 2500.
